PMC10240386 (Cell chemical biology, 2023)
Like-named read-outs stand apart in the source and are kept apart here.

Columns and labels:
[1] = tested on: DHA-resistant clones DR1, DR2, DR4 derived from Dd2; assay: Standard 72-h in vitro assay on DHA-resistant clones; format: cell-based, Plasmodium falciparum; settings: standard 72-h assay
Pf20S β5 = Pf20S β5 (Plasmodium falciparum, UniProt A0A5K1K7U1+Q8IJT1); assay: biochemical; format: biochemical; settings: for activity against Pf20S: Pf20S β5
[2] = tested on: Pf20S β5 in lysate of Dd2^WT; assay: Blocking of MV151 labeling in parasite lysate; format: binding, Plasmodium falciparum; settings: 1 h preincubation of Dd2^WT lysate
Procedure, shortened: (§1)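 Dd2 wild-type or mutant parasite pellets lysed on ice for 1 h in 50 mM Tris-HCl, 5 mM MgCl2, 1 mM DTT, pH 7.4, then centrifuged; protein quantified by BCA. 5–10 µg of lysate protein preincubated with test compound for 1 h at 37°C. MV151 added at 2 µM final for a further 1 h at 37°C, protected from light. Run on 12% Bis-Tris SDS-PAGE and scanned at Cy3/TAMRA (λex 532, λem 560 nm).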

Dd2β6^A117D = assay: Parasite growth inhibition assay, erythrocytic stage; format: cell-based, Plasmodium falciparum
Pf20Sβ5^A49S = assay: Blocking of MV151 labeling in parasite lysate; format: binding, Plasmodium falciparum; settings: 1 h preincubation of Dd2β5^A49S lysate
Procedure, shortened: as §1

HepG2 cells = assay: HepG2 cell viability assay; format: cell-based; settings: read-out: HepG2
[3] = tested on: intracellular Pf20S β5 with the β6^A117D mutation; assay: Intraparasitic hybrid activation and proteasome inhibition assay; format: cell-based, Plasmodium falciparum; settings: ATZ4 700 nM, Dd2β6^A117D parasites, compared with WT
Procedure, shortened: (§2)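 Dd2 wild-type and mutant lines grown synchronized to 5–8% parasitemia. Early-trophozoite infected erythrocytes pulsed 6 h with test compound (700 or 800 nM) or DMSO, then washed four times in complete medium. Parasites released with saponin, washed in cold PBS and lysed in 20 mM Tris-HCl, 5 mM MgCl2, 1 mM DTT, pH 7.4. Equal lysate amounts labeled with 2 µM MV151 for 1 h at 37°C, separated by SDS-PAGE and scanned on the TAMRA channel.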

Pf Dd2^WT = assay: Parasite growth inhibition assay, erythrocytic stage; format: cell-based, Plasmodium falciparum; settings: for EC50: read-out: EC50 Pf Dd2^WT
Dd2β5^A49S = assay: as above; format: cell-based, Plasmodium falciparum
human c-20S β5c = human c-20S β5c (Homo sapiens, UniProt P20618+P28074); assay: Proteasome IC50 determination, human c-20S β5c; format: biochemical
Procedure, shortened: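 Human c-20S (0.2 nM) assayed in 20 mM HEPES, 0.5 mM EDTA, 0.1 mg/mL BSA, pH 7.5, with 0.02% SDS and 25 µM suc-LLVY-AMC. Pf20S (1 nM) assayed in 50 mM Tris, 5 mM MgCl2, 1 mM DTT, pH 7.4, with 12 nM PA28α, 0.5 µM WLW-VS and 25 µM suc-LLVY-AMC. Test compound given as a 3-fold series, 100–0.0017 µM final. AMC read at 360/460 nm for 1–2 h; linear velocities fitted to a dose-response equation. Run in duplicate or triplicate.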

P. berghei ANKA lux = assay: In vivo efficacy in mice infected with P. berghei ANKA lux; parameters: species or system Swiss Webster mice
Pf20Sβ6^A117D = assay: Blocking of MV151 labeling in parasite lysate; format: binding, Plasmodium falciparum; settings: 1 h preincubation of Dd2β6^A117D lysate
Procedure, shortened: as §1

[4] = tested on: intracellular Pf20S β5 with the β5^A49S mutation; assay: Intraparasitic hybrid activation and proteasome inhibition assay; format: cell-based, Plasmodium falciparum; settings: ATZ4 700 nM, Dd2β5^A49S parasites, compared with WT
Procedure, shortened: as §2

[5] = tested on: P. berghei G2025^R551T (K13^R551T); assay: Modified Peters' 4-day suppressive test for recrudescence, ART-resistant strain; format: in vivo, Swiss Webster mice; settings: ART 50 mg/kg, ATZ4 100 mg/kg i.p. day 0 to day 2
human i-20S β5i = human i-20S β5i (Homo sapiens, UniProt P20618+P28062); assay: Proteasome IC50 determination, human i-20S β5i; format: biochemical
Procedure, shortened: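 Human i-20S (0.4 nM) assayed in 20 mM HEPES, 0.5 mM EDTA, 0.1 mg/mL BSA, pH 7.5, with 0.02% SDS and 15 µM Ac-ANW-AMC. Pf20S (1 nM) assayed in 50 mM Tris, 5 mM MgCl2, 1 mM DTT, pH 7.4, with 12 nM PA28α, 0.5 µM WLW-VS and 25 µM suc-LLVY-AMC. Test compound given as a 3-fold series, 100–0.0017 µM final. AMC read at 360/460 nm for 1–2 h; velocities fitted to a dose-response equation. Run in duplicate or triplicate.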

Dd2β6^A117DK13^R539T = assay: Parasite growth inhibition, dual resistant strain; format: cell-based, Plasmodium falciparum
[6] = EC50 fold change, three experiments (Figure 6B)

SMILES: C[C@H]1[C@@H](CC(=O)NCCCC(=O)N[C@@H](CC(=O)NC(C)(C)C)C(=O)NCCNC(=O)c2cc(-c3ccccc3F)ccc2F)O[C@@H]2O[C@@]3(C)CC[C@H]4[C@H](C)CC[C@@H]1[C@@]24OO3 [ATZ4, (S)-N4-(tert-butyl)-N1-(2-(2′,4-difluoro-[1,1′-biphenyl]-3-carboxamido)ethyl)-2-(4-(2-((3R,5aS,6R,8aS,9R,10R,12R,12aR)-3,6,9-trimethyldecahydro-12H-3,12-epoxy[1,2]dioxepino[4,3-i]isochromen-10-yl)acetamido)butanamido)succinamide]
- susceptibility of DHA-resistant clones compared with WT Dd2 [1]: equally susceptible
- IC50 (Pf20S β5): 4.3 ± 0.9 nM
- activity against Pf20S (Pf20S β5): potency comparable with that of PI01
- blocking of MV151 labeling of β5 [2]: dose dependently blocked labeling of β5
- fold improvement over PI01 against Dd2β6^A117D (Dd2β6^A117D): ≥ 5 fold
- fold more resistant / reduced potency, Dd2β6^A117D versus parental Dd2 (Dd2β6^A117D; EC50 ratio): ≤ 2.9 fold
- EC50 (Dd2β6^A117D; Plasmodium falciparum, 72 h, read-out: EC50 Dd2β6^A117D): 6.7 ± 2.2 nM
- blocking of MV151 labeling of β5 (Pf20Sβ5^A49S): prevented PI01 and ATZ4 from inhibiting
- EC50 (HepG2 cells; Homo sapiens, HepG2, 72 h): 9400 nM
- inhibition of Pf20S β5 labeling by MV151 after 6 h pulse and washing [3]: similarly effective
- times more potent than ART1 against Dd2 (Pf Dd2^WT; EC50 ratio): 10 times
- EC50 (Pf Dd2^WT; Plasmodium falciparum, DD2, Erythrocyte, 72 h): 4.3 ± 1.3 nM
- fold improvement over PI01 against Dd2β5^A49S (Dd2β5^A49S): > 100 fold
- fold more resistant / reduced potency, Dd2β5^A49S versus parental Dd2 (Dd2β5^A49S; EC50 ratio): ≤ 3.6 fold
- EC50 (Dd2β5^A49S; Plasmodium falciparum, 72 h, read-out: EC50 Dd2β5^A49S): 5.9 ± 1.9 nM
- IC50 (human c-20S β5c): 890 ± 140 nM
- effect on parasite load (P. berghei ANKA lux; 10 mg/kg i.p. once daily day 3 to day 6, luminescence on day 7): no detectable effect
- decrease in parasite load (P. berghei ANKA lux; 25 mg/kg i.p. once daily day 3 to day 6, luminescence on day 7): 1.2 log10
- decrease in parasite load (P. berghei ANKA lux; 50 mg/kg i.p. once daily day 3 to day 6, luminescence on day 7, to below the limit of detection): > 3 log10
- blocking of MV151 labeling of β5 (Pf20Sβ6^A117D): prevented PI01 and ATZ4 from inhibiting
- inhibition of Pf20S β5 labeling by MV151 after 6 h pulse and washing [4]: similarly effective
- mice with positive blood smear on day 6 [5]: 0%
- mice with positive blood smear on day 8 [5]: 0%
- mice with positive blood smear on day 10 [5]: 60%
- IC50 (human i-20S β5i): 200 ± 57 nM
- potency across Dd2, Dd2β6^A117D, Dd2K13^R539T and Dd2β6^A117DK13^R539T (Dd2β6^A117DK13^R539T): equipotent

SMILES: C[C@H]1[C@@H](CC(=O)NCCCC(=O)N[C@@H](CC(=O)NC(C)(C)C)C(=O)NCCNC(=O)c2cc(-c3ccccc3F)ccc2F)O[C@@H]2O[C@@]3(C)CC[C@H]4[C@H](C)CC[C@@H]1[C@@]24O3 [Deoxy-ATZ4, (S)-N4-(tert-butyl)-N1-(2-(2′,4-difluoro-[1,1′-biphenyl]-3-carboxamido)ethyl)-2-(4-(2-((2R,3R,3aS,3a1R,6R,6aS,9S,10aR)-3,6,9-trimethyldecahydro-10aH-3a1,9-epoxyoxepino [4,3,2-ij]isochromen-2-yl)acetamido)butanamido)succinamide]
- susceptibility of DHA-resistant clones compared with WT Dd2 [1]: equally susceptible
- activity against Pf20S (Pf20S β5): potency comparable with that of PI01
- fold less potent against Dd2β6^A117D compared with Dd2 and Dd2K13^R539T (Dd2β6^A117D; [6]): 5.6 fold
- EC50 (HepG2 cells; 72 h cell viability, mean ± SD): 10800 nM
- EC50 (Pf Dd2^WT; 72 h growth inhibition in red blood cells, mean ± SD): 21.6 ± 1.4 nM
- fold less potent against Dd2β6^A117DK13^R539T compared with Dd2 and Dd2K13^R539T (Dd2β6^A117DK13^R539T; [6]): 11.0 fold
